JMJD2C inh: inhibitors of GASC-1 histone demethylase, primary screen, biochemical, fluorescence, DELFIA europium; inhibition, % at 2.35 µM; 330,000 tested, 0.069% active; AID 2099, 2009; Lysine-specific demethylase 4C (Homo sapiens), Q9H3R0; GST-JMJD2C(1-420) H3K9me3 demethylation;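 active means more than half of a compound's replicate wells show inhibition beyond 50%, single wells judged on their own value; inconclusive means some, but no more than half, of replicates pass 50% inhibition; inactive means no replicate passes 50% inhibition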;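 further: signal counts dimethyl H3K9 product captured on neutravidin plate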
GAA850 FXN act: FXN promoter activators, primary screen, cell-based, luciferase luminescence, HEK293 lucGAA850. HEK293 lucGAA850 FXN promoter luciferase reporter, 24 h; percent of 10 µM SAHA response. activation, % at 6 µM. 360,000 tested, 0.56% active;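 active means activation above the average of all compounds screened plus 3 SD, cutoff fixed separately per campaign, cut at about 7.5% in these data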
SR-BI HDL uptake: inhibitors of SR-BI mediated HDL lipid uptake, primary screen, ldlA[mSR-BI] cells, fluorescence, single point | ldlA[mSR-BI] CHO cells, DiI-HDL uptake fluorescence, 3 h | inhibition, % at 12.5 µM | 320,000 tested, 0.96% active | AID 488896, 2010;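 active means mean replicate inhibition of at least 70% and a set share of replicates each scoring 70 or more; inconclusive means meets just one of the two criteria; inactive means fails both criteria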
SR-BI uptake up: activators of SR-BI mediated DiI-HDL uptake, primary screen, ldlA[mSR-BI] CHO cells, DiI fluorescence | 3 h; 100 = double the neutral-control signal | activation, % at 12.5 µM | 320,000 tested, 0.096% active;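 active means mean replicate activation of at least 60% and every replicate at or above 60%; inconclusive means mean or all-replicate condition met, but not both; inactive means mean below 60% and not all replicates reaching 60%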
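Material: SR-BI-overexpressing, LDLR-lacking CHO cells | Dosing: Single compound concentration, delivered by pin transfer | Probe or stimulus: Labelled HDL, 10 µg/mL | Signal: Bottom-read cell fluorescence after medium removal, ex 550/em 595 nm | Schedule: 3 h, 37 °C | Evaluation: HDL uptake via cellular fluorescence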
AHR activator: AHR activators, primary screen, cell-based, luminescence, luciferase reporter, human; AHR-responsive luciferase reporter cells; 320,000 tested, 2.5% active; Aryl hydrocarbon receptor (Homo sapiens), P35869; activation, % at 5 µM; in the data active means activation above about 47%
Target sequence (P35869 whole entry, looked up): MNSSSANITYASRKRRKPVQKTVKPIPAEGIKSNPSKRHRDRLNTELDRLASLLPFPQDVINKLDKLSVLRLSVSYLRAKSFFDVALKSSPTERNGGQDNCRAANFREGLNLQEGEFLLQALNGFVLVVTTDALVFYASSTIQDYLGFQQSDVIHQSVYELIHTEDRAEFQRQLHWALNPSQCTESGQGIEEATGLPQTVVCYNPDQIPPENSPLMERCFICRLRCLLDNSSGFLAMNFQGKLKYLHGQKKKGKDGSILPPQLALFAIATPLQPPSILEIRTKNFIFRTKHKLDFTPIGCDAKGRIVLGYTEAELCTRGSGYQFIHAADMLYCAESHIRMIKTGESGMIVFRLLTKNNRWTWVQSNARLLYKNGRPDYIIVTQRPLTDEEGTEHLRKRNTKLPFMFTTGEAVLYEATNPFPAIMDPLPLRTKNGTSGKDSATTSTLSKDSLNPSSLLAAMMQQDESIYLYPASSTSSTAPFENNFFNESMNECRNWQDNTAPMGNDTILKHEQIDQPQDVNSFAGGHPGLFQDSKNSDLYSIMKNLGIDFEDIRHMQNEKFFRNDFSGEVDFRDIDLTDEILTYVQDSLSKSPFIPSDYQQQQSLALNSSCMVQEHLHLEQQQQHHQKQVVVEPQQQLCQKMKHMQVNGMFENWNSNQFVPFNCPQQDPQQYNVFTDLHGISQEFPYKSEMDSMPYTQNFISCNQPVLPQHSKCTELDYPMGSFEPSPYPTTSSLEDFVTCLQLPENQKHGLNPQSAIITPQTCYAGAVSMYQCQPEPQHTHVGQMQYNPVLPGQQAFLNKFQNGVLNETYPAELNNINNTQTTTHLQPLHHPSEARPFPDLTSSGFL
Large screens that a line does not name were inactive. Rows were chosen to be rich in hits. Some 3.7% of all compounds tested hit in one or more screens of this group.

Cc1cc(C)c2cc(C(=O)Nc3ccc(C)c(F)c3)[nH]c2c1	none (no result: AHR activator)
COc1cc2c(cc1NC(=O)Nc1ccccc1)oc1ccccc12	SR-BI HDL uptake 89, AHR activator 48
COCCNC(=O)c1cc2c(-c3ccc(Cl)cc3)nn(C)c2s1	SR-BI HDL uptake 87, AHR activator 59
COc1ccc(OC)c(/C=N/NC(=S)NCCc2ccccc2)c1	none (no result: AHR activator)
O=C(CSc1nc2c(sc3ccccc32)c(=O)n1-c1ccccc1)NCc1ccco1	AHR activator 113.4
O=C(COC(=O)c1cc(S(=O)(=O)Nc2ccccc2Cl)ccc1O)Nc1ccc(F)c(F)c1F	none
Cc1cc(C)n2ncc(C(=O)Nc3ccc4c(c3)OCO4)c2n1	AHR activator 73.0
Clc1ccccc1-c1nc(N/N=C/c2cccnc2)c2ccccc2n1	AHR activator 66.7
CC(C)Oc1ccc(C(=O)Nc2ccc(NC(=O)c3ccco3)c(Cl)c2)cc1	SR-BI HDL uptake 79 (no result: SR-BI uptake up)
C/C(=N\N=C(N)N)c1ccc(C)c(C)c1	AHR activator 59 (no result: SR-BI HDL uptake, SR-BI uptake up)
CCCc1cnc(N2CCN(C(=O)c3ccc(OC)cc3)CC2)nc1	none
COCCCNC(=O)c1cc2c(-c3ccc(Cl)cc3)nn(C)c2s1	SR-BI HDL uptake 77, AHR activator 64
CCn1ccnc1CN(C)C(=O)C1CCC(=O)N(CCc2cccc(F)c2)C1 (configuration not stated)	none
CCOC(=O)/C(=N\Nc1ccccc1[N+](=O)[O-])c1csc(N)n1	SR-BI HDL uptake 77.7
NC(=O)c1cc([N+](=O)[O-])c(Cl)cc1NCc1cccnc1	AHR activator 58.4
CC(C)(C)OC(=O)NC1CCN(S(=O)(=O)c2ccc3c(c2)OCCO3)CC1	none
c1ccc(-c2nc(-c3ccco3)cs2)nc1	JMJD2C inh 56
O=C(O)CNc1nc(NCc2ccc(Cl)cc2)ccc1[N+](=O)[O-]	none (no result: JMJD2C inh, SR-BI HDL uptake, SR-BI uptake up, AHR activator)
CC1(C)C/C(=N\NC(=S)Nc2ccccc2F)c2cc(O)ccc2O1	AHR activator 60.1
Cc1[nH]c2ccccc2c1/C=N/Nc1nc(N2CCCCC2)nc(N2CCCCC2)n1	SR-BI HDL uptake 91
COCCN1C(=O)N(c2cccc(OC)c2)C(=O)C1CC(=O)Nc1ccc(Cl)cc1 (configuration not stated)	none
N#CCCn1cc(C(=O)Nc2ccc(C(=O)O)cc2)c(-c2cccc(Br)c2)n1	none
O=C(N/N=C/c1cccc([N+](=O)[O-])c1)c1cc(-c2ccc3c4c(cccc24)CC3)n[nH]1	AHR activator 51
COc1cc(N/N=C/c2ccc(N(C)C)cc2)ncn1	AHR activator 78.7
COc1ccccc1OCC#CCn1ccnc1	AHR activator 59.7
Cc1ccc(-c2nc(N/N=C/c3ccncc3)c3ccccc3n2)cc1	AHR activator 64.3
COc1ccc(-c2cc(C(F)(F)F)n3nc(C(=O)Nc4c(C)n(C)n(-c5ccccc5)c4=O)c(Cl)c3n2)cc1	SR-BI HDL uptake 79
O=S(=O)(/N=C(\c1ccccc1F)N1CCCCC1)c1ccccc1	none
COc1ccc(OC)c(-c2csc(NC(=O)C3CSC4(C)CCC(=O)N34)n2)c1 (configuration not stated)	SR-BI HDL uptake 82
Cc1c(C(=O)Nc2cnccn2)oc2ccccc12	AHR activator 93.2
COc1ccccc1C(=O)Nc1ccc(Oc2ncnc3sc(-c4ccccc4)cc23)cc1	AHR activator 80
Cc1ccc(-n2nc(C)c(/C=N/NC(=O)c3cccnc3)c2Cl)cc1	AHR activator 47
Cc1[nH]c2ccccc2c1/C=N/NC(N)=S	SR-BI HDL uptake 86
COc1cc(C(=O)Oc2cccnc2)cc(OC)c1OC	none
CCCNC(=O)C1(C)CCCN(Cc2ccc(Cl)cc2)C1 (configuration not stated)	none (no result: JMJD2C inh, SR-BI HDL uptake, SR-BI uptake up, AHR activator)
O=C(c1cc(COc2ccc(F)cc2F)on1)N1CCN(C2CCCC2)C(=O)C1	none
CC(=O)c1c(C)[nH]c(C(=O)OCC(=O)NCCC2=CCCCC2)c1C	none
O=C(Nc1nnc(C2CCCO2)s1)c1cccs1 (configuration not stated)	AHR activator 47.6
Cc1ccc2nc(-c3ccc(NC(=O)c4ccco4)cc3)[nH]c2c1	none
CC/C(=N\Nc1ccc([N+](=O)[O-])cc1[N+](=O)[O-])c1ccc(O)cc1	SR-BI HDL uptake 76
O=C(Nc1ccccc1N1CCCC1)c1ccc(Cl)cc1Cl	none
COc1ccc(S(=O)(=O)N2CCCC2)cc1C(C)C	none
CN1C(=O)Cc2cc(S(=O)(=O)Nc3ccc(N4CCOCC4)cc3)ccc21	none
N/C(=N\OC(=O)Cc1ccccc1[N+](=O)[O-])c1ccccn1	none
COc1cccc(-c2sc3ccc(OC)cc3c2C#CC(C)(C)O)c1	none
CCN(Cc1ccncc1)C(=O)c1cccc(S(=O)(=O)N2CCCCC2)c1	none
CC(C)N1CCC2(CC1)N=C(c1ccc3c(c1)OCO3)CC(c1cc(Cl)ccc1O)N2 (configuration not stated)	AHR activator 76
O=C(O)CN1C(=O)C2C3CCC(C3)C2C1=O (configuration not stated)	none (no result: JMJD2C inh, SR-BI HDL uptake, SR-BI uptake up, AHR activator)
Cc1nc2ccccn2c1C(=O)/C=C/c1cccc([N+](=O)[O-])c1	AHR activator 60
Cn1c(=O)c(=O)n(C)c2cc(S(=O)(=O)NCCOc3ccccc3Cl)ccc21	none
Cn1c(NCc2cccs2)nc2ccccc21	AHR activator 48.7
CCn1nc(C)c(/C=N/NC(=O)c2ccoc2C)c1C	none
C[C@@H]1CN([C@H](C)CO)C(=O)CCCn2nncc2CO[C@H]1CN(C)S(=O)(=O)c1cccc(F)c1	none (no result: JMJD2C inh, SR-BI HDL uptake, SR-BI uptake up, AHR activator)
Cc1cc(SCC(=O)c2ccc(O)c(O)c2)nc2ccccc12	none
COc1cc2c(cc1NC(=O)CSc1cccc[n+]1[O-])oc1ccccc12	AHR activator 80
CCn1c(/C=C/c2cccc([N+](=O)[O-])c2)nc2ccccc2c1=O	AHR activator 68.1
Fc1ccccc1-c1cc2ncccc2cn1	AHR activator 66.6
Cc1cccc(Nc2nc(C)nc3c2oc2ccccc23)c1	AHR activator 47.9
Cn1c(NCc2c[nH]c3ccccc23)nc2ccccc21	AHR activator 74.5
Cc1cc(C)c(C#N)c(SCC(=O)C(C)(C)C)n1	AHR activator 59

Screens deposited in PubChem BioAssay by several laboratories.
